Key:
[1] = target: T1, CMP-N-acetylneuraminate-beta-galactosamide-alpha-2,3-sialyltransferase 1 (Homo sapiens) (UniProt Q11201); test: Inhibition of recombinant human ST3Gal I at 100 uM incubated for 1 hrs in the presence of CMP-Neu5Ac as donor and Gal-beta1,3-GalNAc as acceptor by luminescence based CMP-Glo assay relative to control
T1 sequence (whole entry): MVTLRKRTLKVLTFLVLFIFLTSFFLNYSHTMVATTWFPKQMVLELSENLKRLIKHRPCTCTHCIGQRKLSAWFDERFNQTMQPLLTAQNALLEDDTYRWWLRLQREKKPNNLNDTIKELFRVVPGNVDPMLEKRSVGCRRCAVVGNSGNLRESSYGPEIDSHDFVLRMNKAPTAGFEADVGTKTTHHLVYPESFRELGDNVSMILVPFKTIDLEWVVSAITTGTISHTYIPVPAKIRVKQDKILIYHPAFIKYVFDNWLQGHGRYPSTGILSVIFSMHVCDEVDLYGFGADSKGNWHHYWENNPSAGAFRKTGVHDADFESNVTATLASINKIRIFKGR
Procedure, shortened: (§1)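 Human enzyme reaction with 1 mM acceptor and 100 μM CMP-Neu5Ac donor. Test agent at 10 or 100 μM, incubated for a single hour. CMP formed as by-product was converted in a luciferase reaction, and luminescence, linear with CMP concentration, was read. Percent inhibition was calculated against control.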

[2] = target: T2, Beta-galactoside alpha-2,6-sialyltransferase 1 (Homo sapiens) (UniProt P15907); test: Inhibition of recombinant human ST6Gal I at 100 uM incubated for 1 hrs in the presence of CMP-Neu5Ac as donor and LacNAc as acceptor by luminescence based CMP-Glo assay relative to control; procedure, shortened: as §1
T2 sequence (whole entry): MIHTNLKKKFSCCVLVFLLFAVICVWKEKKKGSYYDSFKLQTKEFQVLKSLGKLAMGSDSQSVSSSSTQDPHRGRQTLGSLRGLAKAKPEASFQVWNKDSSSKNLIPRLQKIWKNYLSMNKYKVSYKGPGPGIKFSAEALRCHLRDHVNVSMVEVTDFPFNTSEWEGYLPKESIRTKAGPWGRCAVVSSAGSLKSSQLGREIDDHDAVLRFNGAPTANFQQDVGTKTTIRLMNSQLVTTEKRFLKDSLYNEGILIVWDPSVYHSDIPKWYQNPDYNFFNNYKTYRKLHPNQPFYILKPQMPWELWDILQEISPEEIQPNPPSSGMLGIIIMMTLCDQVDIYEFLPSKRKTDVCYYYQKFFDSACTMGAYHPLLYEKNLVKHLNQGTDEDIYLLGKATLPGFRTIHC

[3] = target: T3, Beta-galactoside alpha-2,6-sialyltransferase 1 (Homo sapiens, UniProt P15907); test: Inhibition of recombinant human ST6Gal I incubated for 1 hrs in the presence of CMP-Neu5Ac as donor and LacNAc as acceptor by luminescence based CMP-Glo assay
T3 sequence (P15907 whole entry): T2 sequence (whole entry)
Procedure, shortened: (§2)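 For hST6Gal I, the Km for CMP-Neu5Ac was determined with acceptor held at 1 mM. Ki was determined only for agents exceeding 50% inhibition at 10 μM in the screen (1 mM acceptor, 100 μM donor). Read-out was luciferase-coupled luminescence of released CMP after a single-hour incubation.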

[4] = target: T2, Beta-galactoside alpha-2,6-sialyltransferase 1 (Homo sapiens); test: Inhibition of recombinant human ST6Gal I at 10 uM incubated for 1 hrs in the presence of CMP-Neu5Ac as donor and LacNAc as acceptor by luminescence based CMP-Glo assay relative to control; procedure, shortened: as §1
[5] = target: T2, Beta-galactoside alpha-2,6-sialyltransferase 1 (Homo sapiens); test: Ratio of Km for Substrate activity at recombinant human ST6Gal I to Ki for inhibition of recombinant human ST6Gal I at 10 uM incubated for 1 hrs in the presence of CMP-Neu5Ac as donor and LacNAc as acceptor; procedure, shortened: as §2

SMILES | inhibition [1] [%] | inhibition [4] [%] | other results
O=c1ccn([C@@H]2O[C@H](Cn3cc(C(O)c4cccc(Oc5ccccc5)c4)nn3)[C@@H](O)[C@H]2O)c(=O)[nH]1 (some centres undefined) | 43 |  | inhibition [2]: 84%
O=c1ccn([C@@H]2O[C@H](COCc3cn(C(c4cccc(OC(F)(F)C(F)F)c4)P(=O)(O)O)nn3)[C@@H](O)[C@H]2O)c(=O)[nH]1 (single isomer, unassigned) [listing 1 of 2 here] |  |  | Ki [3]: 6.7 µM
O=c1ccn([C@@H]2O[C@H](COCc3cn(C(c4ccc(F)cc4)P(=O)(O)O)nn3)[C@@H](O)[C@H]2O)c(=O)[nH]1 (single isomer, unassigned) |  | 44 | 
O=c1ccn([C@@H]2O[C@H](COCc3cn(C(c4cccc(OC(F)(F)C(F)F)c4)P(=O)(O)O)nn3)[C@@H](O)[C@H]2O)c(=O)[nH]1 (single isomer, unassigned) [listing 2 of 2 here] | 49 | 65 | Ratio [5]: 5.6
O=c1ccn([C@@H]2O[C@H](COCc3cn(C(c4cccc(OC5CCCC5)c4)P(=O)(O)O)nn3)[C@@H](O)[C@H]2O)c(=O)[nH]1 (single isomer, unassigned) |  | 41 | 
O=c1ccn([C@@H]2O[C@H](COCc3cn(C(c4cccc(C(F)(F)F)c4)P(=O)(O)O)nn3)[C@@H](O)[C@H]2O)c(=O)[nH]1 (single isomer, unassigned; form 1) |  | 23 | 
O=c1ccn([C@@H]2O[C@H](COCc3cn(C(c4cccc(C(F)(F)F)c4)P(=O)(O)O)nn3)[C@@H](O)[C@H]2O)c(=O)[nH]1 (single isomer, unassigned; form 2) |  | 39 | 
O=c1ccn([C@@H]2O[C@H](COCc3cn(C(c4cccc(Oc5ccccc5)c4)P(=O)(O)O)nn3)[C@@H](O)[C@H]2O)c(=O)[nH]1 (stereo in doubt; 13a-(l)) [listing 1 of 2 here] |  |  | Ki [3]: 50 µM
O=c1ccn([C@@H]2O[C@H](COCc3cn(C(c4cccc(Oc5ccccc5)c4)P(=O)(O)O)nn3)[C@@H](O)[C@H]2O)c(=O)[nH]1 (stereo in doubt; 13a-(l)) [listing 2 of 2 here] | 2 | 26 | Ratio [5]: 0.7
O=c1ccn([C@@H]2O[C@H](COCc3cn(C(c4cccc(Oc5ccccc5)c4)P(=O)(O)O)nn3)[C@@H](O)[C@H]2O)c(=O)[nH]1 (stereo in doubt; 13a-(s)) [listing 1 of 2 here] |  |  | Ki [3]: 40 µM
O=c1ccn([C@@H]2O[C@H](COCc3cn(C(c4cccc(Oc5ccccc5)c4)P(=O)(O)O)nn3)[C@@H](O)[C@H]2O)c(=O)[nH]1 (stereo in doubt; 13a-(s)) [listing 2 of 2 here] | 28 | 62 | Ratio [5]: 1
O=c1ccn([C@@H]2O[C@H](COCc3cn(C(c4cccc(OC5CCCC5)c4)P(=O)(O)O)nn3)[C@@H](O)[C@H]2O)c(=O)[nH]1 (stereo in doubt; 13b-(l)) |  | 10 | 
O=c1ccn([C@@H]2O[C@H](COCc3cn(C(c4ccc(F)c(Oc5ccccc5)c4)P(=O)(O)O)nn3)[C@@H](O)[C@H]2O)c(=O)[nH]1 (stereo in doubt; 13c-(l)) [listing 1 of 2 here] |  |  | Ki [3]: 34 µM
O=c1ccn([C@@H]2O[C@H](COCc3cn(C(c4ccc(F)c(Oc5ccccc5)c4)P(=O)(O)O)nn3)[C@@H](O)[C@H]2O)c(=O)[nH]1 (stereo in doubt; 13c-(l)) [listing 2 of 2 here] | 9 | 59 | Ratio [5]: 1.1
O=c1ccn([C@@H]2O[C@H](COCc3cn(C(c4ccc(F)c(Oc5ccccc5)c4)P(=O)(O)O)nn3)[C@@H](O)[C@H]2O)c(=O)[nH]1 (stereo in doubt; 13c-(s)) [listing 1 of 2 here] |  |  | Ki [3]: 6 µM
O=c1ccn([C@@H]2O[C@H](COCc3cn(C(c4ccc(F)c(Oc5ccccc5)c4)P(=O)(O)O)nn3)[C@@H](O)[C@H]2O)c(=O)[nH]1 (stereo in doubt; 13c-(s)) [listing 2 of 2 here] | 43 | 57 | Ratio [5]: 6
O=c1ccn([C@@H]2O[C@H](COCc3cn(C(c4ccc(F)cc4)P(=O)(O)O)nn3)[C@@H](O)[C@H]2O)c(=O)[nH]1 (stereo in doubt; 13d-(l)) |  | 45 | 
O=c1ccn([C@@H]2O[C@H](COCc3cn(C(c4cccc(OC(F)(F)C(F)F)c4)P(=O)(O)O)nn3)[C@@H](O)[C@H]2O)c(=O)[nH]1 (stereo in doubt; 13f-(l)) [listing 1 of 2 here] |  |  | Ki [3]: 3.4 µM
O=c1ccn([C@@H]2O[C@H](COCc3cn(C(c4cccc(OC(F)(F)C(F)F)c4)P(=O)(O)O)nn3)[C@@H](O)[C@H]2O)c(=O)[nH]1 (stereo in doubt; 13f-(l)) [listing 2 of 2 here] | 39 | 78 | Ratio [5]: 11
O=c1ccn([C@@H]2O[C@H](COCc3cn(C(c4csc5ccccc45)P(=O)(O)O)nn3)[C@@H](O)[C@H]2O)c(=O)[nH]1 (stereo in doubt; 13g-(l)) |  | 21 | 
O=c1ccn([C@@H]2O[C@H](COCc3cn(C(c4csc5ccccc45)P(=O)(O)O)nn3)[C@@H](O)[C@H]2O)c(=O)[nH]1 (stereo in doubt; 13g-(s)) |  | 25 | 

Source: ChEMBL document CHEMBL5107938, “Synthesis and biological evaluation of selective phosphonate-bearing 1,2,3-triazole-linked sialyltransferase inhibitors” (RSC Med Chem, 2021)
